In publication PMC11812931 (CPT: Pharmacometrics & Systems Pharmacology, 2024):
Marks after values point to notes of the source that are not given here.

Columns and labels:
[1] = PopPK model of MDMA and MDA; type: in vivo, human
Summary of the method: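 Single-dose plasma data came from 65 healthy volunteers: 16 from the fasted food-effect study and 49 from a randomized, double-blind, placebo-controlled crossover study. The dataset held 2012 MDMA and 1871 MDA samples, excluding BLQ values, samples with missing time and pre-dose concentrations. Modelling used nonlinear mixed effects with first-order conditional estimation with interaction. One- and two-compartment models were tested, with first-order or sequential zero-/first-order absorption.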

[2] = cited from earlier work
[3] = HVs, single oral dose of 100 mg MDMA HCl, absence of paroxetine; cited from earlier work
[4] = MPKF phase I two-period crossover food effect pharmacokinetic study; type: in vivo, human; conditions: for AUC0–inf LSM geometric mean ratio (90% CI) / C max LSM geometric mean ratio (90% CI): fed (test) vs fasted (reference); for AUC(0-inf) / Cmax: human, 120 mg; for AUC(0-inf): AUC0–inf; for Cmax: C max
[5] = MPKF fasted vs NIDA light breakfast
[6] = MPKF fed vs NIDA light breakfast
[7] = plasma, oral, Median [Min, Max], 120 mg MDMA HCl, Fasted
[8] = plasma, oral, Median [Min, Max], 120 mg MDMA HCl, Fed
[9] = plasma, po, Geo. Mean (Geo. CV%), single oral 120 mg MDMA HCl, Fasted, N = 15
[10] = plasma, po, Geo. Mean (Geo. CV%), single oral 120 mg MDMA HCl, Fed (high-fat/high-calorie meal), N = 14

## CNC(C)Cc1ccc2c(c1)OCO2 (stereo not drawn) [MDMA, 3,4‐methylenedioxymethamphetamine]
[1]; FIXED in the model
  fmet (fraction of MDMA metabolized to MDA): 0.1 FIXED
[1]; MPKF fasted compared to NIDA light breakfast
  faster absorption in fasted subjects: 193%
[1]; [5]
  Fasted status effect on ka, Bootstrap median (95% CI): 1.08 (0.277, 4.31)
  Fasted status effect on ka, Estimate: 1.93
[1]; [6]
  Fed status effect on ka, Bootstrap median (95% CI): −0.496 (−0.645, −0.239)
  Fed status effect on ka, Estimate: −0.484
[1]; MPKF vs NIDA
  Study effect on V2/F, Bootstrap median (95% CI): −0.267 (−0.342, −0.19)
  Study effect on V2/F, Estimate: −0.263
[1]; compared to NIDA
  lower MDMA CL/F for MPKF subjects: 36%
  lower MDMA V2/F for MPKF subjects: 26%
[1]; covariate coefficient
  Body weight effect on V2/F, Bootstrap median (95% CI): 0.884 (0.6, 1.11)
  Body weight effect on V2/F, Estimate: 0.885
[1]; final MDMA PopPK model
  ALAG1 (absorption lag time), Estimate: 0.322 h
  CL/F, Estimate: 41.5 L/h
  D1 (duration of zero order input), Estimate: 0.304 h
  V2/F, Estimate: 462 L
  ka, Estimate: 1.17 h⁻¹
[1]; inter-individual variability
  IIV on CL/F, Estimate: 30.5 ^a %CV
  IIV on D1, Estimate: 153 %CV
  IIV on KA, Estimate: 60.2 %CV
  IIV on V2/F, Estimate: 19.9 ^a %CV
[1]; n = 1000 bootstrap
  ALAG1, Bootstrap median (95% CI): 0.323 (0.273, 0.358) h
  CL/F, Bootstrap median (95% CI): 41.8 (37.7, 45.8) L/h
  D1, Bootstrap median (95% CI): 0.271 (0.141, 0.485) h
  V2/F, Bootstrap median (95% CI): 461 (429, 496) L
  ka, Bootstrap median (95% CI): 1.17 (0.969, 1.43) 1/h
[2]
  effective dose (as low as): ≥ 75 mg HCl
[2]; split dose
  tolerated dose (as high as): ≤ 225 mg HCl
[3]
  CL/F (apparent oral clearance): 36.3 L/h
  CLR (renal clearance): 9.40 L/h
[4]
  AUC0–inf LSM geometric mean ratio (90% CI): 0.99 (0.94–1.04)
  C max LSM geometric mean ratio (90% CI): 0.97 (0.92–1.01)
[4]; fed vs fasted
  T max delay following administration with food: 2 h
[4]; [7]
  AUC(0-inf): 3730 ng·h/mL
  Cmax: 234 ng/mL
[4]; [8]
  Cmax: 230 ng/mL
[4]; [9]
  AUC(0-inf): 3390 ng·h/mL
[4]; [10]
  AUC(0-inf): 3320 ng·h/mL
[4]; plasma, 120 mg MDMA HCl, Fasted
  T max, Median [Min, Max]: 2.1 [2.0, 8.0] h
[4]; single 120 mg MDMA HCl, healthy volunteers
  adverse events (AE) severity: mild in severity and resolved

## CC(N)Cc1ccc2c(c1)OCO2 (stereo not drawn) [MDA, 3,4‐methylenedioxyamphetamine]
[1]; compared to male
  lower V4 (MDA peripheral volume of distribution) in female subjects: 18%
[1]; covariate coefficient
  Body weight effect on CLM, Bootstrap median (95% CI): 0.585 (0.209, 0.879)
  Body weight effect on CLM, Estimate: 0.580
  Body weight effect on QM, Bootstrap median (95% CI): 1.02 (0.408, 1.63)
  Body weight effect on QM, Estimate: 1.00
[1]; female vs male
  Sex effect on V4, Bootstrap median (95% CI): −0.18 (−0.321, −0.0256)
  Sex effect on V4, Estimate: −0.181
[1]; human, plasma, oral
  Vd: 20.8 L
  clearance: 582 mL/min
[1]; inter-individual variability
  IIV on CLM, Estimate: 32.0 ^ b , ^ c %CV
  IIV on QM, Estimate: 46.8 ^ b , ^ d %CV
  IIV on V4, Estimate: 35.2 ^ c , ^ d %CV
[1]; n = 1000 bootstrap
  CLM, Bootstrap median (95% CI): 36.1 (33.5, 38.8) L/h
  QM, Bootstrap median (95% CI): 83.9 (68.8, 103) L/h
  V3, Bootstrap median (95% CI): 20.8 (11.9, 28.4) L
  V4, Bootstrap median (95% CI): 213 (181, 246) L
[4]
  AUC0–inf LSM geometric mean ratio (90% CI): 0.99 (0.93–1.06)
  C max LSM geometric mean ratio (90% CI): 0.96 (0.90–1.03)
[4]; [7]
  AUC(0-inf): 358 ng·h/mL
  Cmax: 12.5 ng/mL
[4]; [8]
  AUC(0-inf): 343 ng·h/mL
[4]; [9]
  AUC(0-inf): 330 ng·h/mL
[4]; [10]
  AUC(0-inf): 369 ng·h/mL
